≈ marks a conversion by molar mass, not a printed value.
What was measured:
Pseudomonas aeruginosa [1] = test: Antimicrobial activity against Pseudomonas aeruginosa M2; assay type: functional
Method in brief: (§1)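 Microtiter broth dilution in brain heart infusion (BHI). Cells were grown overnight at 37°C in BHI broth and diluted in the same medium. Serial peptide dilutions were inoculated to a final 5 x 10^5 CFU/ml and incubated at 37°C for 24 h. The MIC is the lowest peptide concentration that inhibited growth.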

Pseudomonas aeruginosa [2] = test: Antimicrobial activity against Pseudomonas aeruginosa PAO1; assay type: functional; method in brief: as §1
Pseudomonas aeruginosa [3] = test: Antimicrobial activity against Pseudomonas aeruginosa WR5; assay type: functional; method in brief: as §1
Pseudomonas aeruginosa [4] = test: Antimicrobial activity against Pseudomonas aeruginosa PAK; assay type: functional; method in brief: as §1
Pseudomonas aeruginosa [5] = test: Antimicrobial activity against Pseudomonas aeruginosa PA14; assay type: functional; method in brief: as §1
Pseudomonas aeruginosa [6] = test: Antimicrobial activity against Pseudomonas aeruginosa CP204; assay type: functional; method in brief: as §1
[7] = Toxicity against human erythrocytes assessed as hemolysis after 18 hrs; assay type: cell-based; settings: erythrocyte
Method in brief: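 Unlysed cells were removed by centrifugation (800 x g), and hemoglobin release was read at 570 nm. The MHC is the maximal concentration causing no hemolysis. Control was 1% erythrocytes without peptide.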

[8] = Toxicity against human erythrocytes assessed as increase in hemolytic activity after 18 hrs relative to V13KL peptide; assay type: cell-based; settings: erythrocyte
[9] = Toxicity against human erythrocytes assessed as hemolysis at 500 ug/ml after 18 hrs; settings: erythrocyte

Row | MIC (Pseudomonas aeruginosa [1]) | MIC (Pseudomonas aeruginosa [2]) | MIC (Pseudomonas aeruginosa [3]) | MIC (Pseudomonas aeruginosa [4]) | MIC (Pseudomonas aeruginosa [5]) | MIC (Pseudomonas aeruginosa [6]) | Molecule | Maximal concentration causing no hemolysis (MHC) [7] | Activity [8] | Activity [9]
1 | 250 µg/mL | 125 µg/mL | 250 µg/mL | 250 µg/mL | 500 µg/mL | 125 µg/mL | Ac-KWKSFAKTFKSAKKTVLHTALKAISS-NH2 [listing 1 of 2 here] | – | – | –
2 | – | – | – | – | – | – | Ac-KWKSFAKTFKSAKKTVLHTALKAISS-NH2 [listing 2 of 2 here] | 1000 µg/mL | 0.3 | –
3 | 31.3 µg/mL (≈ 10.2 µM) | 15.6 µg/mL (≈ 5.07 µM) | 250 µg/mL (≈ 81.3 µM) | 15.6 µg/mL (≈ 5.07 µM) | 62.5 µg/mL (≈ 20.3 µM) | 7.8 µg/mL (≈ 2.54 µM) | CC[C@H](C)[C@H](NC(=O)[C@H](CC(C)C)NC(=O)[C@H](CCCCN)NC(=O)[C@H](CC(C)C)NC(=O)[C@H](C)NC(=O)[C@@H](NC(=O)[C@H](Cc1c[nH]cn1)NC(=O)[C@H](CC(C)C)NC(=O)[C@@H](NC(=O)[C@@H](NC(=O)[C@H](CCCCN)NC(=O)[C@H](CCCCN)NC(=O)[C@H](CC(C)C)NC(=O)[C@H](CO)NC(=O)[C@H](CCCCN)NC(=O)[C@H](Cc1ccccc1)NC(=O)[C@@H](NC(=O)[C@H](CCCCN)NC(=O)[C@H](CC(C)C)NC(=O)[C@H](Cc1ccccc1)NC(=O)[C@H](CO)NC(=O)[C@H](CCCCN)NC(=O)[C@H](Cc1c[nH]c2ccccc12)NC(=O)[C@H](CCCCN)NC(C)=O)[C@@H](C)O)[C@@H](C)O)C(C)C)[C@@H](C)O)C(=O)N[C@@H](CO)C(=O)N[C@@H](CO)C(N)=O | 15.6 µg/mL | 16 | –
4 | 31.3 µg/mL | 31.3 µg/mL | 62.5 µg/mL | 62.5 µg/mL | 31.3 µg/mL | 15.6 µg/mL | Ac-KWKSFLKTFKSAKKTVLHTALKLISS-NH2 [listing 1 of 2 here] | – | – | –
5 | – | – | – | – | – | – | Ac-KWKSFLKTFKSAKKTVLHTALKLISS-NH2 [listing 2 of 2 here] | 62.5 µg/mL | 4 | –
6 | > 500 µg/mL | 500 µg/mL | > 500 µg/mL | > 500 µg/mL | > 500 µg/mL | > 500 µg/mL | Ac-KWKSFAKTFKSAKKTVLHTAAKAISS-NH2 | 1000 µg/mL | 0.3 | –
7 | 31.3 µg/mL (≈ 10.5 µM) | 31.3 µg/mL (≈ 10.5 µM) | 250 µg/mL (≈ 83.6 µM) | 125 µg/mL (≈ 41.8 µM) | 62.5 µg/mL (≈ 20.9 µM) | 7.8 µg/mL (≈ 2.61 µM) | CC[C@H](C)[C@H](NC(=O)[C@H](C)NC(=O)[C@H](CCCCN)NC(=O)[C@H](CC(C)C)NC(=O)[C@H](C)NC(=O)[C@@H](NC(=O)[C@H](Cc1cnc[nH]1)NC(=O)[C@H](CC(C)C)NC(=O)[C@@H](NC(=O)[C@@H](NC(=O)[C@H](CCCCN)NC(=O)[C@H](CCCCN)NC(=O)[C@H](C)NC(=O)[C@H](CO)NC(=O)[C@H](CCCCN)NC(=O)[C@H](Cc1ccccc1)NC(=O)[C@@H](NC(=O)[C@H](CCCCN)NC(=O)[C@H](CC(C)C)NC(=O)[C@H](Cc1ccccc1)NC(=O)[C@H](CO)NC(=O)[C@H](CCCCN)NC(=O)[C@H](Cc1c[nH]c2ccccc12)NC(=O)[C@H](CCCCN)NC(C)=O)[C@@H](C)O)[C@@H](C)O)C(C)C)[C@@H](C)O)C(=O)N[C@@H](CO)C(=O)N[C@@H](CO)C(N)=O | 250 µg/mL | 1 | Non-toxic
8 | 15.6 µg/mL (≈ 5.14 µM) | 15.6 µg/mL (≈ 5.14 µM) | 62.5 µg/mL (≈ 20.6 µM) | 31.3 µg/mL (≈ 10.3 µM) | 31.3 µg/mL (≈ 10.3 µM) | 15.6 µg/mL (≈ 5.14 µM) | CC[C@H](C)[C@H](NC(=O)[C@H](C)NC(=O)[C@H](CCCCN)NC(=O)[C@H](CC(C)C)NC(=O)[C@H](C)NC(=O)[C@@H](NC(=O)[C@H](Cc1c[nH]cn1)NC(=O)[C@H](CC(C)C)NC(=O)[C@@H](NC(=O)[C@@H](NC(=O)[C@H](CCCCN)NC(=O)[C@H](CCCCN)NC(=O)[C@H](CC(C)C)NC(=O)[C@H](CO)NC(=O)[C@H](CCCCN)NC(=O)[C@H](Cc1ccccc1)NC(=O)[C@@H](NC(=O)[C@H](CCCCN)NC(=O)[C@H](CC(C)C)NC(=O)[C@H](Cc1ccccc1)NC(=O)[C@H](CO)NC(=O)[C@H](CCCCN)NC(=O)[C@H](Cc1c[nH]c2ccccc12)NC(=O)[C@H](CCCCN)NC(C)=O)[C@@H](C)O)[C@@H](C)O)C(C)C)[C@@H](C)O)C(=O)N[C@@H](CO)C(=O)N[C@@H](CO)C(N)=O | 31.3 µg/mL | 8 | –
